The test system of one data set is HIV-1NL4-3. The experiment in a line: Anti-HIV-1 assay in TZM-GFP cells. In kind it is cell-based. The following applies: for inhibition at 2 µM: Human immunodeficiency virus 1, read-out: Inhibition at 2 μmol/L; for inhibition at 20 µM: Human immunodeficiency virus 1, read-out: Inhibition at 20 μmol/L; for Inhibition at 2 μmol/L: 2 μmol/L compound. The gist of the method:
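TZM-GFP cells seeded at 1 × 10^4 per well; after 24 h, medium replaced with test compound at 20 μmol/L, with actives retested at 2 μmol/L. HIV-1NL4-3 (HEK 293FT-transfection stock, MT2-propagated, PEG-concentrated) added at MOI 1 24 h later. After 48 h, GFP-positive cells counted by imaging; inhibition relative to DMSO controls. Duplicates, at least two independent experiments.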

The nature of another data set: Cytotoxicity assay. In kind it is cell-based. As to conditions: human, TZM-GFP cells. The gist of the method: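 TZM-GFP cells were plated at 1 × 10^4 cells per well and exposed continuously to increasing concentrations of test compound for 72 h. Viable cells were counted by XTT. CC50 came from a log(inhibitor) vs normalized response, variable-slope fit for each independent assay, then averaged. Runs were in duplicate across at least two independent experiments; mean ± SD.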

Data set [1] is described as follows: Microsomal stability assay, human liver microsomes. It is filed as in vitro ADME. The following applies: for half-life at 1 μmol/L: human, pH 7.4. (Microsomes from liver hold many membrane-bound enzymes, among them those of drug oxidation.)
Data set [2] is described as follows: Microsomal stability assay, mouse liver microsomes. It is filed as in vitro ADME. As to conditions: for half-life at 1 μmol/L: mouse, pH 7.4.

Entries after “also recorded” stand apart in the source; their conditions may differ. Where a SMILES comes first, the peptide text is derived from it. The star is where a group is joined. Bz = O=C(c1ccccc1)*; NHPh = c1ccc(N*)cc1 Some results are limits rather than exact numbers.

`CN(C(=O)[C@H](Cc1ccccc1)NC(=O)CC1NC(=O)NC1=O)c1ccccc1` (stereo partly drawn) [Compound 2, (2S)-2-(2-(2,5-Dioxoimidazolidin-4-yl)acetamido)-N-methyl-N,3-diphenylpropanamide]: in the data set with HIV-1NL4-3 (HIV-1 in TZM-GFP cells), the “antiviral activity against HIV-1 (in words)” value (from here on “antiviral activity”) is “completely inactive”. This compound had a CC50 at 72 h in the data set “Cytotoxicity assay” above 50 µM.

In the case of `Cc1ccc(N(C)C(=O)[C@H](Cc2ccccc2)NC(=O)CC2NC(=O)NC2=O)cc1` (stereo partly drawn) [Compound 3, (2S)-2-(2-(2,5-Dioxoimidazolidin-4-yl)acetamido)-N-methyl-3-phenyl-N-(p-tolyl)propanamide], in the data set on HIV-1NL4-3, the inhibition at 2 µM was 2% and the inhibition at 20 µM is 62%. Besides, the CC50 at 72 h in “Cytotoxicity assay” was above 50 µM.

Take `CN(C(=O)[C@H](Cc1ccccc1)NC(=O)CC1NC(=O)NC1=O)c1ccc(Cl)cc1` (stereo partly drawn) [Compound 4, (2S)-N-(4-Chlorophenyl)-2-(2-(2,5-dioxoimidazolidin-4-yl)acetamido)-N-methyl-3-phenylpropanamide]: the “Inhibition at 2 μmol/L” value in the data set on HIV-1NL4-3 (HIV-1 in TZM-GFP cells) was “inhibited HIV-1 weakly”. The “Inhibition at 20 μmol/L” value with HIV-1NL4-3 (20 μmol/L compound, HIV-1 in TZM-GFP cells) is “almost completely”. In the data set with HIV-1NL4-3, the inhibition at 2 µM amounted to 17% and the inhibition at 20 µM stood at 96%. Further, the CC50 at 72 h in “Cytotoxicity assay” was above 50 µM.

`CN(C(=O)[C@H](Cc1ccccc1)NC(=O)CC1NC(=O)NC1=O)c1cccc(Cl)c1` (stereo partly drawn) [Compound 5, (2S)-N-(3-Chlorophenyl)-2-(2-(2,5-dioxoimidazolidin-4-yl)acetamido)-N-methyl-3-phenylpropanamide]: the CC50 at 72 h in the data set “Cytotoxicity assay” is above 50 µM.

`CN(C(=O)[C@H](Cc1ccccc1)NC(=O)CC1NC(=O)NC1=O)c1ccc(F)cc1` (stereo partly drawn) [Compound 6, (2S)-2-(2-(2,5-Dioxoimidazolidin-4-yl)acetamido)-N-(4-fluorophenyl)-N-methyl-3-phenylpropanamide] returned a half-maximal cytotoxic concentration (CC50) at 72 h in “Cytotoxicity assay” above 50 µM.

As to `CN(C(=O)[C@H](Cc1ccccc1)NC(=O)CC1NC(=O)NC1=O)c1cccc(F)c1` (stereo partly drawn) [Compound 7, (2S)-2-(2-(2,5-Dioxoimidazolidin-4-yl)acetamido)-N-(3-fluorophenyl)-N-methyl-3-phenylpropanamide], the CC50 at 72 h in “Cytotoxicity assay” was above 50 µM.

For `Cc1cn(CC(=O)N[C@@H](Cc2ccccc2)C(=O)N(C)c2ccccc2)c(=O)[nH]c1=O` [Compound 8, (S)-N-Methyl-2-(2-(5-methyl-2,4-dioxo-3,4-dihydropyrimidin-1(2H)-yl)acetamido)-N,3-diphenylpropanamide], the “Inhibition at 2 μmol/L” value in the data set with HIV-1NL4-3 (HIV-1 in TZM-GFP cells) is on record as “exhibited inhibition”. Further, in the data set with HIV-1NL4-3, the inhibition at 2 µM is 35% and the inhibition at 20 µM is 95%. The compound further registered a CC50 at 72 h in “Cytotoxicity assay” above 50 µM.

For `Cc1ccc(N(C)C(=O)[C@H](Cc2ccccc2)NC(=O)Cn2cc(C)c(=O)[nH]c2=O)cc1` [Compound 9, (S)-N-Methyl-2-(2-(5-methyl-2,4-dioxo-3,4-dihydropyrimidin-1(2H)-yl)acetamido)-3-phenyl-N-(p-tolyl)propanamide], in the data set on HIV-1NL4-3, the inhibition at 2 µM turned out to be 7% and the inhibition at 20 µM was 85%. In “Cytotoxicity assay”, this compound returned a CC50 at 72 h above 50 µM.

Consider `Cc1cn(CC(=O)N[C@@H](Cc2ccccc2)C(=O)N(C)c2cccc(Cl)c2)c(=O)[nH]c1=O` [Compound 11, (S)-N-(3-Chlorophenyl)-N-methyl-2-(2-(5-methyl-2,4-dioxo-3,4-dihydropyrimidin-1(2H)-yl)acetamido)-3-phenylpropanamide], for which the “Inhibition at 2 μmol/L” value in the data set on HIV-1NL4-3 (HIV-1 in TZM-GFP cells) is “exhibited inhibition”. For the same compound, in the data set with HIV-1NL4-3, the inhibition at 2 µM was 37% and the inhibition at 20 µM worked out at 95%. In addition, the CC50 at 72 h in the data set “Cytotoxicity assay” was above 50 µM.

Consider `Cc1cn(CC(=O)N[C@@H](Cc2ccccc2)C(=O)N(C)c2ccc(F)cc2)c(=O)[nH]c1=O` [Compound 12, (S)-N-(4-Fluorophenyl)-N-methyl-2-(2-(5-methyl-2,4-dioxo-3,4-dihydropyrimidin-1(2H)-yl)acetamido)-3-phenylpropanamide], for which, in the data set on HIV-1NL4-3, the inhibition at 2 µM came out at 6% and the inhibition at 20 µM stood at 94%. The compound further returned a CC50 at 72 h in “Cytotoxicity assay” above 50 µM.

Take `Cc1cn(CC(=O)N[C@@H](Cc2ccccc2)C(=O)N(C)c2cccc(F)c2)c(=O)[nH]c1=O` [Compound 13, (S)-N-(3-Fluorophenyl)-N-methyl-2-(2-(5-methyl-2,4-dioxo-3,4-dihydropyrimidin-1(2H)-yl)acetamido)-3-phenylpropanamide]: in the data set with HIV-1NL4-3, the inhibition at 2 µM is 0% and the inhibition at 20 µM was 74%. In the data set “Cytotoxicity assay”, this compound showed a CC50 at 72 h above 50 µM.

Take `Cc1cn(CC(=O)N[C@@H](Cc2ccccc2)C(=O)N(C)c2cccc(Br)c2)c(=O)[nH]c1=O` [Compound 14, (S)-N-(3-Bromophenyl)-N-methyl-2-(2-(5-methyl-2,4-dioxo-3,4-dihydropyrimidin-1(2H)-yl)acetamido)-3-phenylpropanamide]: the “Inhibition at 2 μmol/L” value with HIV-1NL4-3 (HIV-1 in TZM-GFP cells) was “exhibited inhibition”. Besides, in the data set with HIV-1NL4-3, the inhibition at 2 µM was determined as 22% and the inhibition at 20 µM is 100%. The compound also registered a CC50 at 72 h in the data set “Cytotoxicity assay” above 50 µM.

As for `Cc1cn(CC(=O)N[C@@H](Cc2ccccc2)C(=O)N(C)c2cccc(C(F)(F)F)c2)c(=O)[nH]c1=O` [Compound 15, (S)-N-Methyl-2-(2-(5-methyl-2,4-dioxo-3,4-dihydropyrimidin-1(2H)-yl)acetamido)-3-phenyl-N-(3-(trifluoromethyl)phenyl)propanamide], in the data set with HIV-1NL4-3 (HIV-1 in TZM-GFP cells), the “Inhibition at 2 μmol/L” value is “exhibited inhibition”. In the data set with HIV-1NL4-3, the inhibition at 2 µM came to 28% and the inhibition at 20 µM turned out to be 95%. Moreover, the CC50 at 72 h in “Cytotoxicity assay” was above 50 µM.

As to `Cc1cn(CC(=O)N[C@@H](C(=O)N(C)c2ccccc2)c2ccccc2)c(=O)[nH]c1=O` [Compound 16, (R)-N-Methyl-2-(2-(5-methyl-2,4-dioxo-3,4-dihydropyrimidin-1(2H)-yl)acetamido)-N,2-diphenylacetamide], the “antiviral activity” value in the data set on HIV-1NL4-3 (HIV-1 in TZM-GFP cells) is reported as “did not inhibit HIV-1”. This compound also came in with a CC50 at 72 h in the data set “Cytotoxicity assay” above 50 µM.

On to `CN(C(=O)[C@H](Cc1ccccc1)NC(=O)c1c[nH]c(=O)[nH]c1=O)c1ccccc1` [Compound 17, (S)-N-(1-(Methyl(phenyl)amino)-1-oxo-3-phenylpropan-2-yl)-2,4-dioxo-1,2,3,4-tetrahydropyrimidine-5-carboxamide], for which the “antiviral activity” value with HIV-1NL4-3 (HIV-1 in TZM-GFP cells) was “lack of antiviral activity; also recorded: completely inactive”. Further, the CC50 at 72 h in the data set “Cytotoxicity assay” was above 50 µM.

Consider `Cc1ccc(N(C)C(=O)[C@H](Cc2ccccc2)NC(=O)CNC(=O)c2ccccc2)cc1` [Compound 19, (S)-N-(2-((1-(Methyl(p-tolyl)amino)-1-oxo-3-phenylpropan-2-yl)amino)-2-oxoethyl)benzamide], for which the CC50 at 72 h in the data set “Cytotoxicity assay” is above 50 µM. Moreover, the half-life at 1 μmol/L in data set [1] amounted to 22 min; in data set [2], 5 min.

`CN(C(=O)[C@H](Cc1ccccc1)NC(=O)CNC(=O)c1ccccc1)c1ccc(Cl)cc1` [Compound 20, (S)-N-(2-((1-((4-Chlorophenyl)(methyl)amino)-1-oxo-3-phenylpropan-2-yl)amino)-2-oxoethyl)benzamide] came in with a CC50 at 72 h in the data set “Cytotoxicity assay” above 50 µM. Also, the results for the half-life at 1 μmol/L in data set [1] and in data set [2] were 36 min and 13 min, respectively. The “fold increase of half-life over PF74 in HLMs” value in data set [1] (relative to PF74) worked out at 51 fold. Also, in data set [2] (relative to PF74), the “fold increase of half-life over PF74 in MLMs” value came to 22 fold.

Regarding `CN(C(=O)[C@H](Cc1ccccc1)NC(=O)CNC(=O)c1ccccc1)c1cccc(Cl)c1` [Compound 21, (S)-N-(2-((1-((3-Chlorophenyl)(methyl)amino)-1-oxo-3-phenylpropan-2-yl)amino)-2-oxoethyl)benzamide], in the data set with HIV-1NL4-3, the inhibition at 2 µM is 40% and the inhibition at 20 µM was 95%. This compound also had a cytotoxic concentration (CC50) at 72 h in the data set “Cytotoxicity assay” above 50 µM.

As for `CN(C(=O)[C@H](Cc1ccccc1)NC(=O)CNC(=O)c1ccccc1)c1ccc(F)cc1` [Compound 22, (S)-N-(2-((1-((4-Fluorophenyl)(methyl)amino)-1-oxo-3-phenylpropan-2-yl)amino)-2-oxoethyl)benzamide], in the data set on HIV-1NL4-3, the inhibition at 2 µM was 12% and the inhibition at 20 µM was found to be 97%. This compound also showed a CC50 at 72 h in “Cytotoxicity assay” above 50 µM.

With `CN(C(=O)[C@H](Cc1ccccc1)NC(=O)CNC(=O)c1ccccc1)c1cccc(Br)c1` [Compound 24, (S)-N-(2-((1-((3-Bromophenyl)(methyl)amino)-1-oxo-3-phenylpropan-2-yl)amino)-2-oxoethyl)benzamide], in the data set with HIV-1NL4-3, the inhibition at 2 µM came to 38% and the inhibition at 20 µM worked out at 97%. The compound also had a CC50 at 72 h in “Cytotoxicity assay” above 50 µM.

On to `CN(C(=O)[C@H](Cc1ccccc1)NC(=O)CNC(=O)c1ccccc1)c1cccc(C(F)(F)F)c1` [Compound 25, (S)-N-(2-((1-(Methyl(3-(trifluoromethyl)phenyl)amino)-1-oxo-3-phenylpropan-2-yl)amino)-2-oxoethyl)benzamide], for which, in the data set with HIV-1NL4-3, the inhibition at 2 µM turned out to be 19% and the inhibition at 20 µM came out at 89%. Besides, the CC50 at 72 h in the data set “Cytotoxicity assay” was above 50 µM.

With `CCN(C(=O)[C@H](Cc1ccccc1)NC(=O)CNC(=O)c1ccccc1)c1ccccc1` [Compound 26, (S)-N-(2-((1-(Ethyl(phenyl)amino)-1-oxo-3-phenylpropan-2-yl)amino)-2-oxoethyl)benzamide], the CC50 at 72 h in “Cytotoxicity assay” was above 50 µM. Further, the half-life at 1 μmol/L was 14 min in data set [1] and 2.4 min in data set [2].

`O=C(CNC(=O)c1ccccc1)N[C@@H](Cc1ccccc1)C(=O)N1CCC[C@H]1C(=O)Nc1ccccc1` [Compound 27, (S)-1-(Benzoylglycyl-L-phenylalanyl)-N-phenylpyrrolidine-2-carboxamide] (Bz-Gly-Phe-Pro-NHPh): the CC50 at 72 h in “Cytotoxicity assay” is above 50 µM.

As a reminder, the CC50 is the concentration that lowers cell viability or growth by half. One may read the half-life as the time needed for the level to fall by half in the phase considered. A high value points to slow decline.

Source of the values: PMC7982424 (Acta Pharmaceutica Sinica. B, 2020).
